Data published in ChEMBL document CHEMBL1130878 (Bioorg Med Chem Lett, 1998).

Legend:
[1] = target: T1, Endothelin receptor type B (Sus scrofa, UniProt P35463); test: In vitro ability to inhibit specific [125I]ET1 binding to porcine kidney (inner medulla) membranes Endothelin B receptor
T1 sequence (P35463 whole entry): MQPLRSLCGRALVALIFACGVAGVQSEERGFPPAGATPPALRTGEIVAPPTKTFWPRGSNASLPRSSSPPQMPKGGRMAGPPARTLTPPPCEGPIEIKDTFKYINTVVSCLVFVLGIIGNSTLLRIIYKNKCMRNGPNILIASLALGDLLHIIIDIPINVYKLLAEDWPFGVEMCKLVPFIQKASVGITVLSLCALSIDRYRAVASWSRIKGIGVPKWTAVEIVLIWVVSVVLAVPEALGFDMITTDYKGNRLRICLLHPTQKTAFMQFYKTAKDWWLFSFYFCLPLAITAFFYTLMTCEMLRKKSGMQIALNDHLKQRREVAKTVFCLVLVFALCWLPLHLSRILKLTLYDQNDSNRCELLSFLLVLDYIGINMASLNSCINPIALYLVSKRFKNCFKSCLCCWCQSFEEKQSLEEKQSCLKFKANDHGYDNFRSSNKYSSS

Endothelin-1 receptor = target: T2, Endothelin-1 receptor (Rattus norvegicus, UniProt P26684); test: In vitro ability to inhibit specific [125I]ET1 binding to rat aorta membranes Endothelin A receptor; type: tissue-based
T2 sequence (P26684 whole entry): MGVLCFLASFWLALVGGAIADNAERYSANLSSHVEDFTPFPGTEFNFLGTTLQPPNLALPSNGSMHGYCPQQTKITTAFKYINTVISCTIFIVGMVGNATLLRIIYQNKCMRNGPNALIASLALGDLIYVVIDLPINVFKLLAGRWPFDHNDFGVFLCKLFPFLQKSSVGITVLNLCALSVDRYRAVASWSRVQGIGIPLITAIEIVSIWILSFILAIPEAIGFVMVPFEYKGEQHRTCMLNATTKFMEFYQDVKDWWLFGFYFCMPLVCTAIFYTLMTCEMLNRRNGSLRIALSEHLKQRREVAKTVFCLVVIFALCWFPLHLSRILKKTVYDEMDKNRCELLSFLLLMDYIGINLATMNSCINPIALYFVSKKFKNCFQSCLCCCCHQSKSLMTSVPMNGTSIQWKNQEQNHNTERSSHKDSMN

Oryctolagus cuniculus = species: Oryctolagus cuniculus; test: Compound was evaluated for the functional assay performed by obtaining sarafotoxin 6c concentration-response curves [pA2(ETB)] in isolated rabbit jugularis vein
Rattus norvegicus = species: Rattus norvegicus; test: Compound was evaluated for the functional assay performed by obtaining ET-1 concentration-response curves [pA2(ETA)] in isolated rat aortic rings; details: Aorta, read-out: pA2 (converted)
How it was run: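 Functional ETA assay: ET-1 concentration-response curves in isolated rat aortic rings with the endothelium removed. Antagonism is expressed as pA2.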

COc1cc(C/C(C(=O)c2ccc(OC(C)C)c(F)c2)=C(/C(=O)O)c2ccc3nsnc3c2)cc(OC)c1OC
IC50 [1]: 290 nM | IC50 (Endothelin-1 receptor): 65 nM

COc1cc(C/C(C(=O)c2ccc(OC(C)C)cc2)=C(/C(=O)O)c2ccc3nsnc3c2)cc(OC)c1OC
IC50 [1]: 550 nM | IC50 (Endothelin-1 receptor): 64 nM

COc1ccc(C(=O)/C(Cc2cc(OC(C)C)c(OC(C)C)c(OC(C)C)c2)=C(\C(=O)O)c2ccc3nsnc3c2)cc1
IC50 [1]: 220 nM | IC50 (Endothelin-1 receptor): 57 nM

COc1ccc(C(=O)/C(Cc2ccc3c(c2)OCO3)=C(\C(=O)O)c2ccc3nsnc3c2)cc1
IC50 [1]: 1500 nM | IC50 (Endothelin-1 receptor): 66 nM

COc1ccc(C(=O)/C(Cc2cc(OC)c(OC)c(OC)c2)=C(\C(=O)O)c2ccc3nsnc3c2)cc1
IC50 [1]: 340 nM | Kb (Oryctolagus cuniculus): 794 nM | Kb (Rattus norvegicus): 3.16 nM | IC50 (Endothelin-1 receptor): 0.3 nM

COc1ccc(C(=O)/C(Cc2ccccc2)=C(\C(=O)O)c2ccc3c(c2)OCO3)cc1
IC50 [1]: 4550 nM | IC50 (Endothelin-1 receptor): 7.4 nM

COc1ccc(C(=O)/C(Cc2ccc(OC(C)(C)C)cc2)=C(\C(=O)O)c2ccc3nsnc3c2)cc1
IC50 [1]: 1600 nM | IC50 (Endothelin-1 receptor): 580 nM

COc1ccc(C(=O)/C(Cc2ccc(SC)cc2)=C(\C(=O)O)c2ccc3nsnc3c2)cc1
IC50 [1]: 3200 nM | IC50 (Endothelin-1 receptor): 17 nM

COc1ccc(C(=O)/C(Cc2cccc(OC)c2)=C(\C(=O)O)c2ccc3nsnc3c2)cc1
IC50 [1]: 1000 nM | IC50 (Endothelin-1 receptor): 3.4 nM

COc1ccc(C/C(C(=O)c2ccc(OC)cc2)=C(/C(=O)O)c2ccc3nsnc3c2)cc1
IC50 [1]: 1800 nM | IC50 (Endothelin-1 receptor): 28 nM

COc1ccc(C(=O)/C(Cc2cc(OC)c(OC)c(OC)c2)=C(\C(=O)O)c2ccc3nsnc3c2)c(F)c1
IC50 (Endothelin-1 receptor): 3 nM

COc1cc(C/C(C(=O)c2ccc3c(c2)OCO3)=C(/C(=O)O)c2ccc3nsnc3c2)cc(OC)c1OC
IC50 [1]: 400 nM | IC50 (Endothelin-1 receptor): 6.5 nM

COc1ccc(C(=O)/C(Cc2cc(OC)c(OC)c(OC)c2)=C(\C(=O)O)c2ccc3nsnc3c2)cc1C
IC50 [1]: 260 nM | IC50 (Endothelin-1 receptor): 1.4 nM

COc1cc(F)ccc1C(=O)/C(Cc1cc(OC)c(OC)c(OC)c1)=C(\C(=O)O)c1ccc2nsnc2c1
IC50 (Endothelin-1 receptor): 12 nM
